Activity calls are given as the source filed them. No cut-off for these calls is given here.
Legend:
[1] = test system: PANC-1; assay: Antiausteritic activity against human PANC1 cells in nutrient-deprived medium measured after 24 hrs by WST8 assay; format: functional
How it was run: (§1)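 Cells kept in DMEM with 10% FBS at 37 °C, 5% CO2. Seeded at 1.5 × 10^4 cells/well in DMEM for 24 h, washed twice with PBS, then exposed 24 h to serially diluted samples in DMEM or nutrient-deprived medium (NDM). Viability by WST-8 (3 h, A450) from three-well means. PC50 is the concentration killing 50% of cells in NDM without toxicity in DMEM.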

[2] = test system: PSN1; assay: Antiausteritic activity against human PSN1 cells in nutrient-deprived medium measured after 24 hrs by WST8 assay; format: functional; how it was run: as §1
[3] = test system: MIA PaCa-2; assay: Antiausteritic activity against human MIAPaCa2 cells in nutrient-deprived medium measured after 24 hrs by WST8 assay; format: functional; how it was run: as §1
[4] = test system: MIA PaCa-2; assay: Cytotoxicity against human MIAPaCa2 cells in DMEM measured after 24 hrs by WST8 assay; format: cell-based; settings: mia paca-2, 24 h; how it was run: as §1
[5] = test system: PSN1; assay: Cytotoxicity against human PSN1 cells in DMEM measured after 24 hrs by WST8 assay; format: cell-based; settings: psn1, 24 h; how it was run: as §1
[6] = test system: PANC-1; assay: Cytotoxicity against human PANC1 cells in DMEM measured after 24 hrs by WST8 assay; format: cell-based; settings: panc-1, 24 h; how it was run: as §1
[7] = test system: PANC-1; assay: Reduction in total AKT expression in human PANC1 cells in nutrient deprived medium at up to 5 uM measured within 6 hrs by Western blot analysis; format: functional, cell-based
How it was run: (§2)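 PANC-1 cells treated in nutrient-deprived medium. Proteins resolved by SDS-PAGE and transferred to PVDF. Membranes blocked, washed in PBS with 0.1% Tween 20, and incubated overnight with primary antibodies against p-Akt, Akt, p-mTOR and mTOR. GAPDH served as loading control.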

[8] = species: Homo sapiens; assay: Inhibition of AKT/mTOR signaling in human PANC1 cells in nutrient deprived medium assessed as effect on mTOR phosphorylation up to 5 uM measured within 6 hrs by Western blot analysis; format: cell-based; how it was run: as §2
[9] = test system: PANC-1; assay: Antiausteritic activity against human PANC1 cells in nutrient deprived medium assessed as induction of morphological changes at 6.25 to 25 uM after 24 hrs by ethidium bromide/acridine orange staining based microscopic method; format: functional, cell-based
How it was run: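 PANC-1 (2 × 10^5) seeded in 30 mm dishes overnight, washed twice with PBS, treated in NDM for 24 h in humidified CO2 incubator. Acridine orange/ethidium bromide double stain, 15 min in the dark. Fluorescence (red/green) and phase-contrast imaging at 20× objective.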

[10] = test system: PANC-1; assay: Antimigratory activity in human PANC1 cells in DMEM assessed as cell migration at 10 uM after 24 hrs by wound healing assay (reference value: 95%); format: functional
[11] = test system: PANC-1; assay: Antiausteritic activity against human PANC1 cells in nutrient deprived medium assessed as cell death at 25 uM after 24 hrs by ethidium bromide/acridine orange staining based microscopic method relative to control; format: functional
How it was run: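 PANC-1 cells seeded at 2 × 10^5 per 30 mm dish, attached overnight, PBS-washed twice, then exposed to compound in nutrient-deprived medium (NDM) for 24 h in humidified CO2 incubator. Acridine orange/ethidium bromide double stain added 15 min in dark; fluorescence (red/green) and phase-contrast images taken at 20× objective; red-fluorescing, morphologically altered cells scored as dead.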

[12] = test system: PANC-1; assay: Antiausteritic activity against human PANC1 cells in nutrient deprived medium assessed as cell death at 10 uM measured every 10 mins for 24 hrs by phase contrast microscopic method; format: functional, cell-based
How it was run: (§3)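 PANC-1 (2 × 10^5) attached overnight in complete medium, washed twice with PBS, treated with 10 μM in NDM. Held in a stage-top incubator at 37 °C, 5% CO2. Phase-contrast images taken every 10 min for 24 h.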

[13] = test system: PANC-1; assay: Antiausteritic activity against human PANC1 cells in nutrient deprived medium assessed as disintegration of cell organelles at 10 uM measured every 10 mins for 24 hrs by phase contrast microscopic method; format: functional, cell-based; how it was run: as §3
[14] = test system: PANC-1; assay: Inhibition of colony formation in human PANC1 cells in DMEM at 12.5 uM after 10 days by crystal violet staining based assay; format: functional, cell-based
How it was run: (§4)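 PANC-1 at 500 cells/well in DMEM, attached 24 h at 37 °C, 5% CO2. Treated with 12.5 or 25 μM in DMEM and grown 10 days. Cells washed with PBS, fixed with 4% formaldehyde, stained 15 min with crystal violet. Colony area measured; three replicates.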

[15] = test system: PANC-1; assay: Antiausteritic activity against human PANC1 cells in nutrient deprived medium assessed as plasma blebbing at 10 uM measured every 10 mins […] by phase contrast microscopic method; format: functional, cell-based; how it was run: as §3
[16] = test system: PANC-1; assay: Antiausteritic activity against human PANC1 cells in nutrient deprived medium assessed as cell shrinkage at 10 uM measured every 10 mins […] by phase contrast microscopic method; format: functional, cell-based; how it was run: as §3
[17] = test system: PANC-1; assay: Inhibition of colony formation in human PANC1 cells in DMEM at 25 uM after 10 days by crystal violet staining based assay relative to control; format: functional; settings: PANC-1, 240 h; how it was run: as §4

C/C(=C\COc1c2ccoc2cc2oc(=O)ccc12)CC[C@@H](O)C(C)(C)O
PC50 [1]: 76.5 µM
PC50 [2]: 76.1 µM
PC50 [3]: 49.4 µM
Activity [4]: Non-Toxic
Activity [5]: Non-Toxic
Activity [6]: Non-Toxic

COC(C)(C)[C@H](O)COc1c2ccoc2cc2oc(=O)ccc12
PC50 [1]: 89.6 µM
PC50 [2]: 89.7 µM
PC50 [3]: 87 µM
Activity [4]: Non-Toxic
Activity [5]: Non-Toxic
Activity [6]: Non-Toxic

COC(C)(C)[C@H](O)CC/C(C)=C/COc1c2ccoc2cc2oc(=O)ccc12
PC50 [1]: 37.8 µM
PC50 [2]: 37.8 µM
PC50 [3]: 37.1 µM
Activity [4]: Non-Toxic
Activity [5]: Non-Toxic
Activity [6]: Non-Toxic

C=C(C)[C@@H](O)COc1c2ccoc2cc2oc(=O)ccc12
PC50 [1]: 86.6 µM
PC50 [2]: >100 µM
PC50 [3]: >100 µM
Activity [4]: Non-Toxic
Activity [5]: Non-Toxic
Activity [6]: Non-Toxic

CO[C@@H](COc1c2ccoc2cc2oc(=O)ccc12)C(C)(C)O
PC50 [1]: 18.8 µM
PC50 [2]: 40.6 µM
PC50 [3]: 51.1 µM
Activity [4]: Non-Toxic
Activity [5]: Non-Toxic
Activity [6]: Non-Toxic

COc1cc(C[C@H]2C(=O)OC[C@@H]2Cc2ccc(OC)c(OC)c2)ccc1O [ARCTIGENIN]
PC50 [1]: 0.7 µM
PC50 [2]: 0.7 µM
PC50 [3]: 1.9 µM

CC(C)=CCC/C(C)=C/COc1c2ccoc2cc2oc(=O)ccc12 [BERGAMOTTIN]
Activity [7]: Active
inhibition [8]: Active
Activity [9]: Active
Activity [10]: 30%
Activity [1]: Dose-dependent effect
PC50 [1]: 4.6 µM
Activity [11]: 100%
Activity [2]: Dose-dependent effect
PC50 [2]: 9.4 µM
Activity [12]: Active
Activity [13]: Active
Activity [3]: Dose-dependent effect
PC50 [3]: 2.2 µM
inhibition [14]: Active
Activity [15]: Active
Activity [4]: Non-Toxic
Activity [5]: Non-Toxic
Activity [16]: Active
Activity [6]: Non-Toxic
inhibition at 25 µM [17]: 100%

CC(C)=CCOc1c2ccoc2cc2oc(=O)ccc12 [ISOIMPERATORIN]
PC50 [1]: 41.2 µM
PC50 [2]: 41.7 µM
PC50 [3]: 37.2 µM
Activity [4]: Non-Toxic
Activity [5]: Non-Toxic
Activity [6]: Non-Toxic

CC(C)(O)[C@H](O)COc1c2ccoc2cc2oc(=O)ccc12 [OXYPEUCEDANIN HYDRATE]
PC50 [1]: 41.2 µM
PC50 [2]: 89.7 µM
PC50 [3]: 79.4 µM
Activity [4]: Non-Toxic
Activity [5]: Non-Toxic
Activity [6]: Non-Toxic

CC1(C)O[C@H]1COc1c2ccoc2cc2oc(=O)ccc12 [OXYPEUCEDANIN]
PC50 [1]: 76.5 µM
PC50 [2]: 74.6 µM
PC50 [3]: 38 µM
Activity [4]: Non-Toxic
Activity [5]: Non-Toxic
Activity [6]: Non-Toxic

O=c1ccc2ccc(O)cc2o1 [UMBELLIFERONE]
PC50 [1]: >100 µM
PC50 [2]: >100 µM
PC50 [3]: >100 µM
Activity [4]: Non-Toxic
Activity [5]: Non-Toxic
Activity [6]: Non-Toxic
